From ChEMBL document CHEMBL2321813, “Discovery of allosteric modulators of factor XIa by targeting hydrophobic domains adjacent to its heparin-binding site” (J Med Chem, 2013) come the findings set out here.

Experiment [1] addresses T1, Coagulation factor XI (Homo sapiens, UniProt P03951). The experiment can be described thus: Inhibition of human factor 11a using S2366 as substrate assessed as residual protease activity after 10 mins by spectrophotometry. The gist of the method:
(§1)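 FXIa at 0.765 nM (final) preincubated 10 min at 37 °C with compound (12 serial dilutions) in 50 mM Tris-HCl pH 7.4, 150 mM NaCl, 0.1% PEG8000, 0.02% Tween80. S2366 (345 μM final) then added. Initial rate read at 405 nm. Fractional residual activity fit to a logistic equation for IC50, Hill slope and ΔY.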

Experiment [2] has as its target T1, Coagulation factor XI. The experiment can be described thus: Inhibition of human factor 11a using S2366 as substrate after 10 mins by spectrophotometry. The gist of the method: as §1
Experiment [3] addresses T1, Coagulation factor XI. The experiment can be described thus: Binding affinity to human factor 11a-DEGR by spectrofluorometry. In outline: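 Fluorescence titration of active-site dansylated FXIa (FXIa-DEGR, 250 nM) with aliquots of sulfated QAO in 50 mM Tris-HCl pH 7.4, 150 mM NaCl, 0.1% PEG8000 at 37 °C. Emission monitored at 547 nm (λex 345 nm). Change in fluorescence fit to the Hill equation to give apparent KD.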

The target in experiment [4] is Chymotrypsinogen A (Bos taurus) (UniProt P00766). The experiment is described as follows: Inhibition of bovine alpha-chymotrypsin assessed as residual protease activity at 500 uM after 10 mins by spectrophotometry.
The target of experiment [5] is Prothrombin (Homo sapiens) (UniProt P00734). The experiment is described as follows: Inhibition of human thrombin assessed as residual protease activity at 500 uM after 10 mins by spectrophotometry.
The next experiment deals with Plasma. The experiment can be described thus: Anticoagulant activity in human plasma assessed as concentration required to double activated partial thromboplastin time. It counts as functional. In outline:
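Citrated pooled normal human plasma. APTT: 10 μL compound mixed with 90 μL plasma and 100 μL prewarmed APTT reagent (0.2% ellagic acid), incubated 4 min at 37 °C, then clotting started with 100 μL prewarmed 25 mM CaCl2. Vehicle control was deionized water and/or organic vehicle. Clot time was read on a fibrometer. Data fit to a quadratic trend line to get the concentration doubling clotting time. Run in duplicate.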

Experiment [6] addresses Coagulation factor X (Homo sapiens) (UniProt P00742). The experiment is described as follows: Inhibition of human factor 10a assessed as residual protease activity at 500 uM after 10 mins by spectrophotometry.
In experiment [7] the target is T2, Serine protease 1 (Bos taurus) (UniProt P00760).
T2 sequence (whole entry): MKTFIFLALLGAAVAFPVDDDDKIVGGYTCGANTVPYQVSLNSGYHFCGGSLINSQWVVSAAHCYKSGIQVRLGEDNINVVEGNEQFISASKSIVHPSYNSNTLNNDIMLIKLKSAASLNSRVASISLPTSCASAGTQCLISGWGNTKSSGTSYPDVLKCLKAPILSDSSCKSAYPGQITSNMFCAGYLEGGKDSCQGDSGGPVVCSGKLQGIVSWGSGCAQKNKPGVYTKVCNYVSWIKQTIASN
The experiment can be described thus: Inhibition of bovine trypsin assessed as residual protease activity at 500 uM after 10 mins by spectrophotometry.

Experiment [8] has as its target T1, Coagulation factor XI. The experiment is described as follows: Inhibition of human wild type full length factor 11a transfected in HEK293 cells using S2366 as substrate assessed as residual protease activity at 3 uM after 10 mins by spectrophotometry. In outline:
(§2)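 Full-length wild-type FXIa, FXIa catalytic domain, and the Lys529Ala/Arg530Ala/Arg532Ala catalytic domain mutant were recombinant proteins from stably transfected HEK-293 cells, activated with FXIIa. Residual activity was measured by S2366 hydrolysis with 3 μM compound, with or without 30 μM Polybrene.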

The species entered for experiment [9] is Homo sapiens. The experiment is described as follows: Ratio of IC50 for human recombinant factor 11a catalytic domain Arg530Ala mutant to IC50 for human recombinant factor XIa catalytic domain. The gist of the method:
(§3)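 Recombinant FXI catalytic domain constructs (wild type, Arg530Ala, Lys529Ala/Arg530Ala/Arg532Ala) were expressed stably in HEK-293 cells. […] Inhibition was measured by S2366 hydrolysis in 50 mM Tris-HCl pH 7.4, 150 mM NaCl, 0.1% PEG8000, 0.02% Tween80 at 37 °C. Dose-response data were fit to the logistic equation.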

Experiment [10] is filed under the species Homo sapiens. The experiment can be described thus: Ratio of IC50 for human recombinant factor 11a catalytic domain Lys529Ala/Arg530Ala/Arg532Ala triple mutant to IC50 for human recombinant factor XIa catalytic domain. In outline: as §3
The target in experiment [11] is T1, Coagulation factor XI. The experiment is described as follows: Inhibition of human recombinant factor 11a catalytic domain. In outline: as §3
Experiment [12] concerns the target T1, Coagulation factor XI. The experiment is described as follows: Inhibition of human recombinant factor 11a catalytic domain transfected in HEK293 cells using S2366 as substrate assessed as residual protease activity at 3 uM after 10 mins by spectrophotometry. The gist of the method:
as §2

Experiment [13] concerns HEK293. The experiment is described as follows: Inhibition of human recombinant factor 11a catalytic domain Lys529Ala/Arg530Ala/Arg532Ala triple mutant transfected in HEK293 cells using S2366 as substrate assessed as residual protease activity at 3 uM after 10 mins by spectrophotometry. In outline:
as §2

The test system of experiment [14] is HEK293. The experiment is described as follows: Inhibition of human recombinant factor 11a catalytic domain Lys535Ala/Lys539Ala double mutant transfected in HEK293 cells. It counts as cell-based.

Molecules are shown by their SMILES. The source made the active and inactive calls. The rule behind the calls is not given here.

T1 sequence (P03951 19-387 limits assumed): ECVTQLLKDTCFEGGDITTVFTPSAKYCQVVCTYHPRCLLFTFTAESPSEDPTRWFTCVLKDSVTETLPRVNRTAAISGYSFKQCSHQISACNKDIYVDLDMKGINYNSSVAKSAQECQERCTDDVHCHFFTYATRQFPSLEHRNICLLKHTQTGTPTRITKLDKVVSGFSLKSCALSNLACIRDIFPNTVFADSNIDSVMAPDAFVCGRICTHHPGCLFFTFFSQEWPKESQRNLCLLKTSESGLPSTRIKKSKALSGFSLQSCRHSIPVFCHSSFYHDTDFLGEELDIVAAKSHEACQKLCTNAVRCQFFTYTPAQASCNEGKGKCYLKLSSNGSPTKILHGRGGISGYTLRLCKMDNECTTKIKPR
T1 sequence (P03951 388-625 limits assumed): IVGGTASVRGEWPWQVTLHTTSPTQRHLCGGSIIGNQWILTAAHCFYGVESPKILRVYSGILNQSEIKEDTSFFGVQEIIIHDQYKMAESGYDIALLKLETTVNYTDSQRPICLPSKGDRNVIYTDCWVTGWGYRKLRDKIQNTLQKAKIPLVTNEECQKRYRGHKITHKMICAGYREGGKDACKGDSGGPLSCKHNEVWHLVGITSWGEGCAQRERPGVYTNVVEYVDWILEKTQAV
Chain of Coagulation factor X (Homo sapiens) (P00742 41-179 limits assumed): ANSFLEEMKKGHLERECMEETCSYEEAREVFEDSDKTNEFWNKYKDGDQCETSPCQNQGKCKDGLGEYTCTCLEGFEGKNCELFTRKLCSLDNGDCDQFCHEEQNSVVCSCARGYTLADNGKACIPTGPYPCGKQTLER
Chain of Coagulation factor X (Homo sapiens) (P00742 235-488 limits assumed): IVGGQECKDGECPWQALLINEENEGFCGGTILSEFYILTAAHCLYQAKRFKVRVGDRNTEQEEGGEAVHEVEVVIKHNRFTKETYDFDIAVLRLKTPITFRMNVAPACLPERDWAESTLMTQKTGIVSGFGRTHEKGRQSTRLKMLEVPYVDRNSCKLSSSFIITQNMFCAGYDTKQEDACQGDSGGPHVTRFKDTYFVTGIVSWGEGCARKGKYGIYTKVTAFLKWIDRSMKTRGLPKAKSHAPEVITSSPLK

Usually IC50 stands for the point on the concentration scale where inhibition reaches its midpoint. The low end stands for higher potency, the high end for lower potency. Consider `O=c1c2ccccc2nc(-c2cccc(OS(=O)(=O)O)c2)n1CCCCn1cc(Cn2c(-c3cccc(OS(=O)(=O)O)c3)nc3ccccc3c2=O)nn1`, for which, on Coagulation factor XI [1], the Efficacy turned out to be 100%. Besides, the IC50 against Coagulation factor XI [2] amounted to 102 µM.
Broadly, the Kd is the equilibrium constant for the complex coming apart. Read a low Kd as tighter binding. For `O=c1c2ccccc2nc(-c2cccc(OS(=O)(=O)O)c2)n1CCCCn1cc(Cn2c(-c3ccc(OS(=O)(=O)O)cc3)nc3ccccc3c2=O)nn1`, the Efficacy at Coagulation factor XI [1] turned out to be 103%. Further, the IC50 against Coagulation factor XI [2] stood at 91 µM. Further, at Coagulation factor XI [3], binding was put at a Kd of 91 µM.
As to `COc1cc(-c2nc3ccccc3c(=O)n2CCCCn2cc(Cn3c(-c4cccc(OS(=O)(=O)O)c4)nc4ccccc4c3=O)nn2)ccc1OS(=O)(=O)O`, at Coagulation factor XI [1], the Efficacy was 88%. Also, the IC50 against Coagulation factor XI [2] turned out to be 182 µM.
For `O=c1c2ccccc2nc(-c2cccc(OS(=O)(=O)O)c2)n1CCCn1cc(Cn2c(-c3cccc(OS(=O)(=O)O)c3)nc3ccccc3c2=O)nn1` the same measures were 91% and 320 µM.
The like results for `O=c1c2ccccc2nc(-c2ccc(OS(=O)(=O)O)cc2)n1CCCCn1cc(Cn2c(-c3cccc(OS(=O)(=O)O)c3)nc3ccccc3c2=O)nn1` were, in that order, 88% and 159 µM.
For `O=c1c2ccccc2nc(-c2cccc(OS(=O)(=O)O)c2)n1CCCCn1cc(Cn2c(-c3cc(OS(=O)(=O)O)cc(OS(=O)(=O)O)c3)nc3ccccc3c2=O)nn1` the same measures were 93% and 213 µM.
On to `O=c1c2ccccc2nc(-c2ccc(OS(=O)(=O)O)cc2)n1CCCCn1cc(Cn2c(-c3ccc(OS(=O)(=O)O)cc3)nc3ccccc3c2=O)nn1`, for which the inhibition result in [4], in experiment [5], in experiment [6] and in experiment [7] was “inactive” each time. Further, the 2aPTT with Plasma worked out at 979 µM. Further, at Coagulation factor XI [1], the Efficacy stood at 91%. Further, at Coagulation factor XI [2], it took 82 µM to reach half-maximal inhibition (IC50). The affinity on Coagulation factor XI [3], expressed as Kd, was 84 µM.
Regarding `COc1cc(OS(=O)(=O)O)cc2oc(-c3ccc(OS(=O)(=O)O)c(OCc4cn(CCCCn5c(-c6cc(OC(C)=O)cc(OS(=O)(=O)O)c6)nc6ccccc6c5=O)nn4)c3)c(OS(=O)(=O)O)c(=O)c12`, the Efficacy on Coagulation factor XI [1] turned out to be 90%. This compound also registered an IC50 against Coagulation factor XI [2] of 407 µM.
The like results for `CC(=O)Oc1cc(OS(=O)(=O)O)cc(-c2nc3ccccc3c(=O)n2CCCCn2cc(Cn3c(-c4cc(OS(=O)(=O)O)cc(OS(=O)(=O)O)c4)nc4ccccc4c3=O)nn2)c1` were, in that order, 91% and 273 µM.
With `O=c1c2ccccc2nc(-c2ccc(OS(=O)(=O)O)cc2)n1CCCCCCn1cc(Cn2c(-c3ccc(OS(=O)(=O)O)cc3)nc3ccccc3c2=O)nn1`, the values for the Activity on Coagulation factor XI [8], at Coagulation factor XI [12] and with HEK293 [13] were 4.2%, 6.3% and 4.9%, respectively. In addition, the Ratio IC50 was 2 in the experiment filed under Homo sapiens [9] and 5 in the experiment listed under Homo sapiens [10]. Besides, the inhibition result in experiment [4], in experiment [5], in experiment [6] and in experiment [7] was “inactive” throughout. The 2aPTT in the experiment on Plasma was found to be 950 µM. Further, the inhibition entry on Coagulation factor XI [11] and in the experiment on HEK293 [14] was “Active” each time. Besides, at Coagulation factor XI [1], the Efficacy came out at 97%. For the same compound, half-maximal inhibition at Coagulation factor XI [2] (IC50) required 52 µM. This compound displayed a Kd at Coagulation factor XI [3] of 38 µM.
As for `COc1cc(OS(=O)(=O)O)cc2oc(-c3ccc(OS(=O)(=O)O)c(OCc4cn(CCCCn5c(-c6cccc(OS(=O)(=O)O)c6)nc6ccccc6c5=O)nn4)c3)c(OS(=O)(=O)O)c(=O)c12`, the IC50 against Coagulation factor XI [2] was over 1000 µM.
In the case of `CC(=O)Oc1cc(OS(=O)(=O)O)cc(-c2nc3ccccc3c(=O)n2CCCCn2cc(Cn3c(-c4cc(O)cc(OS(=O)(=O)O)c4)nc4ccccc4c3=O)nn2)c1`, the Efficacy at Coagulation factor XI [1] was found to be 96%. Further, inhibition on Coagulation factor XI [2] was half-maximal at 153 µM (IC50).
The like results for `COc1cc(-c2nc3ccccc3c(=O)n2CCCCn2cc(COc3cc(-c4oc5cc(OS(=O)(=O)O)cc(OC)c5c(=O)c4OS(=O)(=O)O)ccc3OS(=O)(=O)O)nn2)ccc1OS(=O)(=O)O` were, in that order, 50% and 216 µM.
For `COc1cc(-c2nc3ccccc3c(=O)n2CCCCn2cc(Cn3c(-c4ccc(OS(=O)(=O)O)c(OC)c4)nc4ccccc4c3=O)nn2)ccc1OS(=O)(=O)O` the same measures were 95% and 139 µM.
At Coagulation factor XI [2], `CC(=O)Oc1cccc(-c2nc3ccccc3c(=O)n2Cc2cn(CCCCn3c(-c4cccc(OS(=O)(=O)O)c4)nc4ccccc4c3=O)nn2)c1` had an IC50 of over 1000 µM.
On Coagulation factor XI [2], `O=c1c2ccccc2nc(-c2cc(OS(=O)(=O)O)cc(OS(=O)(=O)O)c2)n1CCCCn1cc(Cn2c(-c3cc(OS(=O)(=O)O)cc(OS(=O)(=O)O)c3)nc3ccccc3c2=O)nn1` gave an IC50 of over 1000 µM.
`O=c1c2ccccc2nc(-c2ccc(OS(=O)(=O)O)cc2)n1CCCCCn1cc(Cn2c(-c3ccc(OS(=O)(=O)O)cc3)nc3ccccc3c2=O)nn1`: the inhibition entry in experiment [4], in experiment [5], in experiment [6] and in experiment [7] was “inactive” throughout. Also, the 2aPTT in the experiment on Plasma came out at 1062 µM. At Coagulation factor XI [1], the Efficacy is 89%. At Coagulation factor XI [2], this compound returned an IC50 of 59 µM. Moreover, on Coagulation factor XI [3], the affinity, expressed as Kd, was 37 µM.
On to `O=c1c2ccccc2nc(-c2ccc(OS(=O)(=O)O)cc2)n1Cc1cn(CCn2cc(Cn3c(-c4ccc(OS(=O)(=O)O)cc4)nc4ccccc4c3=O)nn2)nn1`, for which the Efficacy at Coagulation factor XI [1] was determined as 98%. The IC50 at Coagulation factor XI [2] worked out at 305 µM.
With `O=c1c2ccccc2nc(-c2ccc(OS(=O)(=O)O)cc2)n1CCCCCn1nncc1Cn1c(-c2ccc(OS(=O)(=O)O)cc2)nc2ccccc2c1=O`, the Efficacy at Coagulation factor XI [1] is 94%.
